Consider 12 molecules from ChEMBL document CHEMBL1938355, “Antimycobacterial activities of 5-alkyl (or halo)-3'-substituted pyrimidine nucleoside analogs” (Bioorg Med Chem Lett, 2012).

Experiment [1] relates to Mycobacterium tuberculosis. Kind of experiment: Antimycobacterial activity against Mycobacterium bovis BCG assessed as growth inhibition at 100 ug/ml by microplate alamar blue assay. In kind it is functional. To be noted: variant bovis BCG, read-out: GI. The procedure, abridged: (§1)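 Strains obtained from ATCC. Tested by microplate alamar blue assay. Compounds made up as 10 mg/mL DMSO stocks, then serially diluted in 7H9GC medium. Final test concentrations were 100, 50, 25, 10, 5, 1 and 0.5, each in triplicate. Experiments were run twice, and mean percent growth inhibition is reported.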
A general note: Alamar Blue is a resazurin reagent that responds to reducing activity.

Experiment [2] deals with Mycobacterium tuberculosis. Kind of experiment: Antimycobacterial activity against Mycobacterium bovis BCG assessed as growth inhibition at 1 ug/ml by microplate alamar blue assay. It counts as functional. To be noted: variant bovis BCG, read-out: GI. The procedure, abridged: as §1
Experiment [3] has as its system Mycobacterium tuberculosis. Kind of experiment: Antimycobacterial activity against Mycobacterium bovis BCG by microplate alamar blue assay. It counts as functional. To be noted: variant bovis BCG.
The subject of experiment [4] is Mycobacterium tuberculosis. Kind of experiment: Antimycobacterial activity against Mycobacterium bovis BCG assessed as growth inhibition at 50 ug/ml by microplate alamar blue assay. In kind it is functional. To be noted: variant bovis BCG, read-out: GI. The procedure, abridged:
as §1

The test system of experiment [5] is Mycobacterium tuberculosis. Kind of experiment: Antimycobacterial activity against Mycobacterium bovis BCG assessed as growth inhibition at 10 ug/ml by microplate alamar blue assay. To be noted: variant bovis BCG, read-out: GI. In kind it is functional. The procedure, abridged: as §1
In experiment [6] the test system is Mycobacterium tuberculosis. Kind of experiment: Antimycobacterial activity against Mycobacterium bovis BCG assessed as growth inhibition at 0.5 to 100 ug/ml by microplate alamar blue assay. Particulars: variant bovis BCG. In kind it is functional, organism-based. The procedure, abridged: as §1
For experiment [7], the system named is Mycobacterium tuberculosis. Kind of experiment: Antimycobacterial activity against Mycobacterium bovis BCG assessed as growth inhibition at 0.5 ug/ml by microplate alamar blue assay. In kind it is functional. To be noted: variant bovis BCG, read-out: GI. The procedure, abridged: as §1

Converted amounts (≈) assume the structure as drawn. The source made the active and inactive calls. The calls are words filed in the database; no cut-off is given here.

By MIC50 is commonly meant an inhibitory concentration at the 50% level, which refers to growth in some studies and to a panel of isolates in others. A low value points to higher susceptibility.

On to `[N-]=[N+]=N[C@H]1C[C@H](n2cc(Br)c(=O)[nH]c2=O)O[C@@H]1CO`, for which the inhibition of growth at 100 µg/mL in experiment [1] is 50%.
The same measure, in the same setting: the figure for `CCc1cn([C@H]2C[C@H](F)[C@@H](CO)O2)c(=O)[nH]c1=O` is 40%.
For `N[C@@H]1CONC1=O` [CYCLOSERINE], in experiment [1], the inhibition of growth at 100 µg/mL turned out to be 100%. Moreover, in experiment [2], the inhibition of growth at 1 µg/mL turned out to be 50%. The same molecule showed an MIC50 in experiment [3] of 1 µg/mL (≈ 9.79 µM). Further, the inhibition of growth at 50 µg/mL in experiment [4] was found to be 100%. Besides, in experiment [5], the inhibition of growth at 10 µg/mL amounted to 100%.
In the case of `[N-]=[N+]=N[C@H]1C[C@H](n2cc(F)c(=O)[nH]c2=O)O[C@@H]1CO`, in experiment [6], the “growth inhibition (GI)” value was “inactive”.
`CCc1cn([C@H]2C[C@H](I)[C@@H](CO)O2)c(=O)[nH]c1=O`: in experiment [6], the “growth inhibition (GI)” value is “inactive”.
Turning to `CO[C@H]1/C=C/O[C@@]2(C)Oc3c(C)c(O)c4c(O)c(c(/C=N/N5CCN(C)CC5)c(O)c4c3C2=O)NC(=O)/C(C)=C\C=C\[C@H](C)[C@H](O)[C@@H](C)[C@@H](O)[C@@H](C)[C@H](OC(C)=O)[C@@H]1C` [RIFAMPIN], the inhibition of growth at 0.5 µg/mL in experiment [7] was determined as 100%.
`CCc1cn([C@H]2C[C@@H](O)[C@@H](CO)O2)c(=O)[nH]c1=O`: the “growth inhibition (GI)” value in experiment [6] is “inactive”.
On to `CCc1cn([C@H]2C[C@H](N=[N+]=[N-])[C@@H](CO)O2)c(=O)[nH]c1=O`, for which the inhibition of growth at 100 µg/mL in experiment [1] was 95%. In addition, the inhibition of growth at 1 µg/mL in experiment [2] is 50%. Besides, the MIC50 in experiment [3] was 1 µg/mL (≈ 3.56 µM). Further, the inhibition of growth at 50 µg/mL in experiment [4] was determined as 95%. Also, the inhibition of growth at 10 µg/mL in experiment [5] was found to be 85%.
For the molecule `Cc1cn([C@H]2C[C@H](N)[C@@H](CO)O2)c(=O)[nH]c1=O` [3-AMINO- 3-DEOXYTHYMIDINE], in experiment [1], the inhibition of growth at 100 µg/mL is 50%.
Turning to `CCc1cn([C@H]2CC[C@@H](CO)O2)c(=O)[nH]c1=O`, the “growth inhibition (GI)” value in experiment [6] is “inactive”.
For `O=c1[nH]c(=O)n([C@H]2C[C@H](F)[C@@H](CO)O2)cc1C(F)(F)F`, in experiment [6], the “growth inhibition (GI)” value was “inactive”.
Regarding `[N-]=[N+]=N[C@H]1C[C@H](n2cc(Cl)c(=O)[nH]c2=O)O[C@@H]1CO`, the inhibition of growth at 100 µg/mL in experiment [1] worked out at 50%.
